{"source": "paper PMC10794003", "about": "(European journal of medicinal chemistry, 2023)", "note": "“Also recorded” adds a separate entry of the source.", "data": [{"tested_on": "Nrf2 target genes GSTM3, NQO1, or HMOX1 in NCM460D cells", "experiment": "RT-qPCR of Nrf2 target genes in NCM460D cells", "type": "cell-based", "conditions": "24 h incubation at 1, 10 and 100 μM, RT-PCR", "summary_of_the_method": "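NCM460D cells exposed to test compound at 1, 10 and 100 μM for 24 h. Positive controls were a reference Keap1-Nrf2 PPI inhibitor (1, 10, 100 μM) and CDDO (10 and 100 nM); 0.1 % DMSO served as the negative control. RNA was quantified, reverse-transcribed to cDNA, and GSTM3, NQO1 and HMOX1 were measured by RT-qPCR, normalized to endogenous GAPDH.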", "values": [{"smiles": "Cc1ccc(S(=O)(=O)N(CC(=O)O)c2ccc(N(CC(=O)O)S(=O)(=O)c3ccc(C)cc3)c(OCC(=O)O)c2)cc1", "note": "[8g, 2,2′-((2-(Carboxymethoxy)-1,4-phenylene)bis(tosylazanediyl))diacetic acid]", "transcriptional induction of Nrf2 target genes NQO1, GSTM3 and HMOX1": "less transcriptional induction; also recorded: relatively low expressions"}, {"smiles": "Cc1ccc(S(=O)(=O)N(CC(=O)O)c2cc(CCC(=O)O)c(N(CC(=O)O)S(=O)(=O)c3ccc(C)cc3)c3ccccc23)cc1", "note": "[17b, 2,2′-((2-(2-Carboxyethyl)naphthalene-1,4-diyl)bis(tosylazanediyl))diacetic acid]", "transcriptional induction of Nrf2 target genes NQO1, GSTM3 and HMOX1": "similarly high effects"}, {"smiles": "Cc1ccc(S(=O)(=O)N(CC(=O)O)c2cc(OCC(=O)O)c(N(CC(=O)O)S(=O)(=O)c3ccc(C)cc3)c3ccccc23)cc1", "note": "[compound 18, 2,2′-((2-(Carboxymethoxy)naphthalene-1,4-diyl)bis(tosylazanediyl))diacetic acid]", "transcriptional induction of Nrf2 target genes NQO1, GSTM3 and HMOX1": "similarly high effects"}]}]}
